HSP90 inh = inhibitors of HSP90 luciferase refolding in rabbit reticulocyte lysate | inhibition, % at 5.6 µM | luciferase refolding luminescence, 3 h | actives 0.91% (n = 290,000) | AID 1789;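 active = inhibition above the screen-wide mean plus 3 SD, computed separately per campaign, cut at about 16% in these data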;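 also: inhibitors lower the luminescence because luciferase stays unfolded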
FLuc stim CS = affects firefly luciferase, flagging false hits in luciferase stimulation screens. P08659. ATPlite luciferase biochemical, luminescence, 10 min; 0 = ATP-free wells, 1 = DMSO control. activation factor at 10 µM. 200,000 tested, under 10 active. AID 1027;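 active = luciferase activation factor, scaled between plate controls, of at least 2 with compound at 10 µM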
Target sequence (P08659 whole entry, looked up): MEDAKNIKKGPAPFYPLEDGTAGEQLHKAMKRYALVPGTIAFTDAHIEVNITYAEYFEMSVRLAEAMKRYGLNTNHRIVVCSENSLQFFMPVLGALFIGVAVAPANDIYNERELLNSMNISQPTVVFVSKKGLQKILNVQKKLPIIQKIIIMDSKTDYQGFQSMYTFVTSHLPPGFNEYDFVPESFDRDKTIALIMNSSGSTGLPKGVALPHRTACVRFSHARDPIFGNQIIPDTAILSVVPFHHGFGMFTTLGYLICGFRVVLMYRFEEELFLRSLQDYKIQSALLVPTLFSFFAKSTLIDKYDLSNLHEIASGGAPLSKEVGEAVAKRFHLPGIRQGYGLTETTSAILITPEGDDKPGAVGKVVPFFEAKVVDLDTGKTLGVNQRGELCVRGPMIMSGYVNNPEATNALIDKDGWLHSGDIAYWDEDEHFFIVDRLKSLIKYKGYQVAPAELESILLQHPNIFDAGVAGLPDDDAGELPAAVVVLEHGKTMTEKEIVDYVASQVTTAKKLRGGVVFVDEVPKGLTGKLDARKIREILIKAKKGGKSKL
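test system = cell-free luciferase reagent | medium = PBS as buffer for the ATP substrate | dosing = test compounds dosed from 2 mM stocks in 100% DMSO | incubation = 10 min at ambient temperature | detection = luminescence measurement of luciferase light output | benchmarks = low control with PBS replacing ATP, high control enzyme plus ATP without compound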
STAT3 inh = reduces IL-6 driven STAT3 reporter signal | inhibition, % at 5.5 µM | actives 0.89% (n = 190,000) | U3A cells, IL-6 STAT3-luciferase reporter, luminescence; host cell line lacks STAT1;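 active = inhibition above the mean inhibition across all screened compounds plus 3 SD, cut at about 44% in these data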
FLuc inhib CS = inhibits firefly luciferase, flagging false hits in luciferase inhibition screens. AID 1006. P08659. inhibition, % at 10 µM. actives 1.5% (n = 200,000). ATPLite firefly luciferase biochemical luminescence, 10 min;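 active = inhibition above about 50% when tested at 10 µM, limit read from the data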
PPC-1+TRAIL kill = compounds killing PPC-1 cancer cells with TRAIL present (potentiator screen, no TRAIL-free arm); PPC-1 cells + TRAIL, ATPLite viability luminescence; cell killing (% activity), % at 4 µM or 5 µM; actives 0.41% (n = 220,000); AID 1443;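 active = cell killing above 50% in the first pass at 4 µM, then a duplicate retest at 5 µM averaging 50% or more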
C8 TRAIL sens = caspase-8 TRAIL sensitization. actives 1% (n = 360,000). inhibition (viability loss, TRAIL sensitization), % at 10 µM. NB7+C8 cells + TRAIL, ATPlite viability luminescence;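 active = compounds causing at least 50% loss of cell viability in the single-dose screen, relative to plate controls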
Numbers stand for hits; i = inactive; nt = no result shown. Shown are actives, neighbours in structure and some others; about 2.2% of the full set was active somewhere.

SMILES	HSP90 inh	FLuc stim CS	STAT3 inh	FLuc inhib CS	PPC-1+TRAIL kill	C8 TRAIL sens
COc1cc(OC)cc(C(=O)Nc2ccc(Nc3ccccc3)cc2)c1	i	nt	nt	nt	nt	i
O=C(CSc1nnc(-c2c[nH]c3ccccc23)o1)N1CCCCC1	i	i	i	i	i	i
COc1cc(NC(=O)c2cccc3c(-c4cnn(C)c4)coc23)cc(OC)c1OC	nt	nt	nt	nt	nt	i
COc1cccc(C(=O)Nc2nc(-c3ccc(S(=O)(=O)N4CCOCC4)cc3)cs2)c1	i	i	48	i	i	i
COC(=O)C1=C(C)N(Cc2ccccc2)C(=NCc2cccc(Cl)c2)N[C@H]1c1cccc(F)c1	nt	nt	nt	nt	nt	81
COC(=O)c1ccccc1NC(=O)c1cc(C2CC2)on1	i	i	i	i	i	i
CC(C)(C)OC(=O)[C@H](Cc1ccccc1)NC(=O)c1[nH]cnc1C(=O)Nc1ccccc1F	nt	nt	nt	nt	nt	62.0
O=[N+]([O-])c1c(Nc2ccc(O)cc2)cc(Cl)c2nonc12	i	nt	nt	nt	nt	96
O=C(COc1ccc(Br)cc1)NCc1cn2ccccc2n1	i	nt	nt	nt	i	i
CCc1ccc(C(=O)Cn2ncc(Cl)c(Cl)c2=O)cc1	i	i	i	i	i	97.0
Cc1cccc(S(=O)(=O)N[C@@H]2CC[C@@H](CCNS(=O)(=O)c3ccccc3F)O[C@@H]2CO)c1	nt	nt	nt	nt	nt	i
c1cncc(CSc2ccc(-c3ccc4c(c3)OCO4)nn2)c1	i	i	i	53	i	i
CCN1/C(=C/c2ccc3cc(C)ccc3[n+]2CC)Sc2ccc3sccc3c21	nt	nt	nt	nt	nt	94.3
CN(C)c1ccc(/C=N/Nc2nncc3ccccc23)cc1	i	nt	nt	nt	nt	65.8
CCn1c(C)cs/c1=N\S(=O)(=O)c1ccccc1	nt	nt	nt	nt	nt	i
Cc1cccc(C)c1NC(=O)C(c1cccc2ccccc12)n1c(=O)c(-c2cc3ccccc3[nH]2)nc2ccccc21 (configuration not stated)	nt	nt	nt	nt	nt	i
CC(C)c1ccc2[nH]c3nc(SCC(=O)N4CCOCC4)nnc3c2c1	i	i	i	i	i	i
CCOC(=O)C1=C(N)n2c(s/c(=C\c3cccnc3)c2=O)=C(C#N)C1c1cccnc1 (configuration not stated)	nt	nt	nt	nt	nt	i
Cc1cccc(N(Cc2cc(=O)[nH]c3ccccc23)C(=O)CCl)c1	i	nt	nt	nt	nt	84.0
Cc1ccn2cc(-c3ccc(O)c(O)c3)nc2c1	i	nt	nt	nt	nt	76.4
C#CC(=O)N(c1cccc(OC)c1)C(C(=O)NC1CCCC1)c1cccs1 (configuration not stated)	i	i	110	i	94	96
c1ccc2[nH]c(NCc3ccc4c(c3)OCO4)nc2c1	i	i	i	82	i	i
Cc1ccc(NC(=O)CCCn2nc(C)c3c(C)n(-c4ccccc4)nc3c2=O)c(Cl)c1	i	nt	nt	nt	nt	i
C#CCOCCOCCOCCNc1nc(N2CCN(C(=O)CCCCCCCCCCNC(=O)[C@H]([C@@H](C)CC)n3cc(CCCCCN)nn3)CC2)nc(N2CCN(C(=O)CCCCCCCCCCNC(=O)[C@H]([C@@H](C)CC)n3cc(CCCCN=C(N)N)nn3)CC2)n1	nt	nt	nt	nt	nt	51
O=c1[nH]c(N/N=C/c2ccccc2)nc2ccccc12	i	i	i	67.3	i	i
SMILES	HSP90 inh	FLuc stim CS	STAT3 inh	FLuc inhib CS	PPC-1+TRAIL kill	C8 TRAIL sens
O=C(CNC(=O)c1cccc(F)c1)N/N=C/c1cccc([N+](=O)[O-])c1	i	i	i	i	i	i
CCOC(=O)c1ccc(-c2ccc(/C=N/NC(=O)CN(c3ccccc3Br)S(C)(=O)=O)o2)cc1	16	i	i	i	i	i
CN(C)C/C=C(\c1ccc(Br)cc1)c1cccnc1	nt	nt	nt	nt	nt	i
CCOCCCNCc1ccc(OC)cc1	i	i	i	i	i	i
O=C1C=C(N2CCOCC2)c2cccc3cccc1c23	nt	nt	nt	nt	nt	i
O=C1OC(/C(=C\Nc2cc(Cl)ccc2O)[N+](=O)[O-])c2ccccc21 (configuration not stated)	38	i	i	i	i	i
COc1cc(OC)c(C2C(C#N)=C(C)NC(C)=C2C#N)c(C(=O)O)c1	i	nt	nt	nt	i	i
Cn1c(-c2ccccc2)cnc1SCc1nc2ccccc2c(=O)[nH]1	i	i	i	61	i	i
